Results from ChEMBL document CHEMBL1123797, “Antianaphylactic benzophenones and related compounds” (1987).

Columns and labels:
Cavia porcellus [1] = assay: Time of dosing of compound before antigen challenge in conscious sensitized guinea pig at 100 mg/kg po dose; type: functional
Summary of the method: (§1)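 Modified Herxheimer test in conscious sensitized guinea pigs, 4-5 per group. Compound was given orally at 25, 50 or 100 mg/kg 2 or 4 h before antigen challenge. Some groups also received mepyramine 0.5 mg/kg sc 0.5 h before challenge. D = mean collapse time of treated/untreated controls; M+D = mean collapse time of compound+mepyramine/mepyramine-dosed controls.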

Cavia porcellus [2] = assay: Mean collapse time after pretreatment with compound divided by mean collapse time of untreated control animals at 50 mg/kg po dose; type: functional; summary of the method: as §1
Cavia porcellus [3] = assay: Mean collapse time after pretreatment with compound divided by mean collapse time of untreated control animals at 100 mg/kg po dose; type: functional; summary of the method: as §1
Cavia porcellus [4] = organism: Cavia porcellus; assay: Inhibition of slow reacting substance of anaphylaxis (SRS-A) release from sensitized guinea pig chopped lung upon antigen challenge at 10 ug/mL; type: functional
Summary of the method: (§2)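 Guinea pigs sensitized to ovalbumin; lungs taken 3 weeks later, perfused with Tyrode, chopped into 0.5-mm cubes. 100-mg aliquots in Tyrode were preincubated 5 min at 37 °C, then compound or Tyrode and ovalbumin (5 mg in 0.1 mL) were added. Incubation was 15 min at 37 °C with rocking, and supernatant was bioassayed. Unchallenged control gave spontaneous release. Values are % inhibition, mean of ≥4 samples; Student's t-test.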

Cavia porcellus [5] = assay: Mean collapse time after pretreatment with compound and mepyramine divided by mean collapse time of mepyramine-dosed control animals at 100 mg/kg po dose; type: functional; summary of the method: as §1
Cavia porcellus [6] = assay: Mean collapse time after pretreatment with compound and mepyramine divided by mean collapse time of mepyramine-dosed control animals at 50 mg/kg po dose; type: functional; summary of the method: as §1
Homo sapiens [7] = organism: Homo sapiens; assay: Inhibition of Histamine mediator release form passively sensitized human lung upon antigen challenge at 10 ug/mL dose; type: functional
Summary of the method: (§3)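 Healthy human lung from carcinoma surgery was chopped into 0.5-mm cubes and passively sensitized 18 h at 18 °C with atopic serum from cocksfoot-pollen-allergic patients. Tissue was preincubated 5 min with compound, challenged with pollen extract (0.1 mL, 1000 noon units) and incubated as for guinea pig lung. Supernatant was bioassayed on guinea pig ileum, with mepyramine-treated (0.4 μg/mL) ileum for SRS-A. Values are % inhibition of mediator release.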

Cavia porcellus [8] = assay: Time of dosing of compound before antigen challenge in conscious sensitized guinea pig at 25 mg/kg po dose; type: functional; summary of the method: as §1
Homo sapiens [9] = organism: Homo sapiens; assay: Inhibition of Slow reacting substance of anaphylaxis (SRS-A) mediator release form passively sensitized human lung upon antigen challenge at 1 ug/mL dose; type: functional; summary of the method: as §3
Cavia porcellus [10] = assay: Mean collapse time after pretreatment with compound divided by mean collapse time of untreated control animals at 25 mg/kg po dose; type: functional; summary of the method: as §1
Cavia porcellus [11] = organism: Cavia porcellus; assay: Inhibition of histamine release from sensitized guinea pig chopped lung upon antigen challenge at 10 ug/mL.; type: functional; summary of the method: as §2
Cavia porcellus [12] = assay: Mean collapse time after pretreatment with compound and mepyramine divided by mean collapse time of mepyramine-dosed control animals at 25 mg/kg po dose; type: functional; summary of the method: as §1
Homo sapiens [13] = organism: Homo sapiens; assay: Inhibition of Histamine mediator release form passively sensitized human lung upon antigen challenge at 1 ug/mL dose; type: functional; summary of the method: as §3
Homo sapiens [14] = organism: Homo sapiens; assay: Inhibition of Slow reacting substance of anaphylaxis (SRS-A) mediator release form passively sensitized human lung upon antigen challenge at 10 ug/mL dose; type: functional; summary of the method: as §3
Cavia porcellus [15] = assay: Time of dosing of compound before antigen challenge in conscious sensitized guinea pig at 50 mg/kg po dose; type: functional; summary of the method: as §1
Cavia porcellus [16] = organism: Cavia porcellus; assay: Inhibition of slow reacting substance of anaphylaxis (SRS-A) release from sensitized guinea pig chopped lung upon antigen challenge.; type: functional; summary of the method: as §2
Homo sapiens [17] = organism: Homo sapiens; assay: Inhibition of Histamine mediator release form passively sensitized human lung upon antigen challenge at 10(ug/mL) dose:; type: functional; summary of the method: as §3
Homo sapiens [18] = organism: Homo sapiens; assay: Inhibition of Slow reacting substance of anaphylaxis (SRS-A) mediator release form passively sensitized human lung upon antigen challenge at 10(ug/mL) dose:; type: functional; summary of the method: as §3
Cavia porcellus [19] = assay: Mean collapse time after pretreatment with compound and mepyramine divided by mean collapse time of mepyramine-dosed control animals at 2 mg/kg po dose; type: functional
Cavia porcellus [20] = assay: Time of dosing of compound before antigen challenge in conscious sensitized guinea pig at 2 mg/kg po dose; type: functional
Cavia porcellus [21] = assay: Mean collapse time after pretreatment with compound divided by mean collapse time of untreated control animals at 2 mg/kg po dose; type: functional
Cavia porcellus [22] = assay: Effect on bronchospasm in conscious sensitized guinea pig upon antigen challenge (herxheimer) at 25 mg/kg po dose; type: functional, Bronchiole; summary of the method: as §1
Cavia porcellus [23] = organism: Cavia porcellus; assay: Compound was tested for the inhibition of histamine release from sensitized guinea pig chopped lung upon antigen challenge at 10 ug/mL; type: functional; summary of the method: as §2

Row | Compound | Activity (Cavia porcellus [2]) | Inhibition (Cavia porcellus [4]) [%] | Activity (Cavia porcellus [6]) | Inhibition (Homo sapiens [7]) [%] | Inhibition (Homo sapiens [9]) [%] | Activity (Cavia porcellus [10]) | Inhibition (Cavia porcellus [11]) [%] | Activity (Cavia porcellus [12]) | Inhibition (Homo sapiens [13]) [%] | Inhibition (Homo sapiens [14]) [%] | Time (Cavia porcellus [15]; dose 50 mg/kg) [h] | further results
1 | CCc1ccc(C(=O)c2ccc(F)cc2)c(O)c1 | 1.3 | 5 | 2.8 | – | – | – | – | – | – | – | – | Time (Cavia porcellus [1]): 2 h; Activity (Cavia porcellus [3]): 1.2; Activity (Cavia porcellus [5]): 2.3
2 | CCc1ccc(O)c([S+]([O-])c2ccc(Cl)cc2)c1 (centres undefined) | 1 | 48 | 1.7 | 31 | 69 | 1.3 | 26 | 1.7 | 0 | 99 | 2 | Time (Cavia porcellus [8]): 4 h
3 | CCc1ccc(OC)c(C(O)c2ccc(Cl)cc2)c1 (centres undefined) | – | 14 | – | – | – | 0.8 | – | 2.7 | – | – | – | Time (Cavia porcellus [15]; dose 25 mg/kg, in the assay text read “at 25 mg/kg po dose” for “at 50 mg/kg po dose”): 2 h
4 | CCc1ccc(O)c(C(=O)c2cccs2)c1 | 0.7 | 59 | 1.6 | 0 | 55 | – | 0 | – | 0 | 67 | 2 | –
5 | CCc1ccc(O)c(S(=O)(=O)c2ccccc2)c1 | – | – | – | – | – | – | – | – | – | – | – | Inhibition (Cavia porcellus [16]): 0%
6 | C=C(c1ccc(C)cc1)c1cc(CC)ccc1O | 1 | 0 | 3.5 | – | – | – | – | – | – | – | – | Inhibition (Homo sapiens [17]): 0%; Inhibition (Homo sapiens [18]): 84%
7 | CCc1ccc(O)c(S(=O)(=O)c2ccc(Cl)cc2)c1 | – | – | – | – | – | – | – | – | – | – | – | Inhibition (Cavia porcellus [16]): 19%
8 | CN1CCC(=C2c3ccccc3CC(=O)c3sccc32)CC1 [KETOTIFEN] | – | 38 | – | 23 | 51 | – | 37 | – | 0 | 100 | – | Activity (Cavia porcellus [19]): 3.1; Time (Cavia porcellus [20]): 2 h; Activity (Cavia porcellus [21]): 4.2
9 | CCc1ccc(O)c(C(=O)c2ccc(Cl)cc2)c1 | – | 51 | – | 0 | 74 | 0.8 | 3 | 2.7 | 0 | 100 | – | Time (Cavia porcellus [1]): 2 h; Activity (Cavia porcellus [3]): 1.4; Activity (Cavia porcellus [5]): 1.8; Time of dosing before antigen challenge. (Cavia porcellus [22]): 4 h
10 | CCc1ccc(O)c(C(=O)c2ccsc2)c1 | 0.8 | 26 | 2.3 | – | – | – | – | – | – | – | 2 | Inhibition (Cavia porcellus [23]): 37%
